In general, Kd refers to a measure of binding affinity in units of concentration. Low values mean tighter binding, high ones weaker binding. As a reminder, the IC50 is the concentration that inhibits the measured activity by half.

Series [1] concerns the target c-Myc–Max(S)/DNA complex (Homo sapiens, UniProt P01106). The series is described as follows: EMSA, disruption of c-Myc–Max. In kind it is biochemical. The conditions noted are these: 100 µM compound, n = 1. Put shortly:
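His6-tagged proteins were expressed in E. coli BL21DE3(pLysS) with IPTG induction and purified on Ni-NTA under 8 M urea. The tag was removed with TEV protease, giving >95% purity. Each protein at 30 nM was mixed with 30 nM HEX-labelled double-stranded oligonucleotide carrying a c-Myc binding site. Complexes were resolved by gel shift.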
Background: A gel shift assay detects complexes by their altered migration in electrophoresis.

For series [2], the system named is c-Myc-dependent reporter (wt-Myc) in HeLa cells. The experiment in a line: Luciferase reporter, c-Myc binding sites. In kind it is cell-based. The conditions noted are these: 6 h.
Series [3] relates to NF-κB reporter in HeLa cells. The experiment in a line: Luciferase reporter, NF-κB binding sites. The note with it: 6 h. It counts as cell-based. On the technique in general: Reporter assays use an easily measured gene product as a stand-in for the process of interest.
The conditions of series [4]: metabolism of the nitro group; cited from earlier work.
Series [5] concerns H460 large cell lung cancer cells. The series is described as follows: Neutral lipid quantification, BODIPY-459/503. It counts as cell-based. The note with it: H460, 48 h. The essentials: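 Sub-confluent H460 cells were treated with test compound for 48 h, then washed, trypsinised and resuspended in PBS. […] was added in PBS at 50 µg/ml, and cells were stained for 30 min at ambient temperature. After three PBS washes, cells were analysed by flow cytometry. Mean fluorescence was expressed as a ratio to untreated controls stained in parallel, from biological triplicates.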

The target in series [6] is c-Myc–Max heterodimers in HL60 cells (Homo sapiens, UniProt P01106). The series is described as follows: c-Myc–Max co-immunoprecipitation. It counts as cell-based. The note with it: HL60, 6 h. Put shortly: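 About 5 × 10^6 HL60 cells were exposed to test compound or DMSO vehicle for 6 h. Cells were pelleted at 500 × g, washed in ice-cold PBS and lysed in IP buffer, keeping an input aliquot. Max was immunoprecipitated, and precipitates were washed three times. They were run on 10% SDS-PAGE and immunoblotted with anti-Myc monoclonal 9E10 (1:1000).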

In series [7] the test system is HL60 promyelocytic leukemia cells. The series is described as follows: Cell cycle analysis, propidium iodide. In kind it is cell-based, human. The conditions noted are these: HL60, 24 h.
Series [8] concerns the target c-Myc–Max(S) heterodimer (Homo sapiens, UniProt P01106). The series is described as follows: SPR, c-Myc–Max. It counts as binding. (In general: In SPR one partner is held on a chip, and binding of the other changes the refractive index at the surface.)
Series [9] can be described thus: Solubility. It counts as physicochemical.
Series [10] relates to U266. The note with it: read-out: Growth inhibition IC50, U266; U266 myeloma, expresses L-Myc; cited from earlier work.
Series [11] addresses c-Myc bHLH-ZIP domain;Max(S) (Homo sapiens;Homo sapiens, UniProt P01106-1;P61244-2 353-437;1-151, |). The experiment in a line: SPR.
In series [12] the target is Max(L) (Homo sapiens, UniProt P61244 1-160). The series is described as follows: SPR.

Chain of c-Myc–Max heterodimers in HL60 cells (P01106 whole entry, one chain of several): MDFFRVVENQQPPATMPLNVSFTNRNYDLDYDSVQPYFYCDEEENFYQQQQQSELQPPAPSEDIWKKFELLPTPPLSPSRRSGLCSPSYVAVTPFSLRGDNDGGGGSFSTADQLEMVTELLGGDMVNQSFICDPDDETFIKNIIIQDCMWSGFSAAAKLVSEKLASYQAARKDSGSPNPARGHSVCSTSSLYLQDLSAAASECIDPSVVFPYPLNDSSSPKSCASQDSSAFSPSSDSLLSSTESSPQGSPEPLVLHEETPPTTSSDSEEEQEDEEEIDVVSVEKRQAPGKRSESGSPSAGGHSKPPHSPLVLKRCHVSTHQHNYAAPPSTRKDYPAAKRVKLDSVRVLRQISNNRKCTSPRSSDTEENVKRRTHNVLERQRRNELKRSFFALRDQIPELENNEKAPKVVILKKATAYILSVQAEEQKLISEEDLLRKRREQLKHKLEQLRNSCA

Turning to `CC(C)COc1cc(C(=O)O)ccc1NC(=O)c1ccc([N+](=O)[O-])c(OCC(C)C)n1` [compound 15, 3-Isobutoxy-4-(6-isobutoxy-5-nitropicolinamido)benzoic acid], the “EMSA screening, disruption of c-Myc–Max(S)/DNA binding” value (from here on “EMSA screening, disruption”) in series [1] is recorded as “complete disruption”.
With `O=[N+]([O-])c1ccc(Nc2ccccc2-c2ccccc2)c2nonc12` [compound 2, reference compound], the “Luciferase activity, wt-c-Myc vector” value in series [2] was “dose-dependent inhibition of luciferase”. Moreover, the “Luciferase activity, NF-kB vector” value in [3] was “no inhibition of luciferase was observed”. Moreover, the Half-life entry in [4] is on record as “short half-life”. In addition, in series [5], the Neutral lipid accumulation entry is reported as “increase in neutral lipid stores”.
Turning to `CC(C)COc1cc(C(=O)O)ccc1NC(=O)c1ccc([N+](=O)[O-])c(OCc2cccc3ccccc23)c1` [4da, 3-Isobutoxy-4-(3-(naphthalen-1-ylmethoxy)-4-nitrobenzamido)benzoic acid], the “EMSA screening, disruption” value in series [1] is given as “potent activity”. The “Luciferase activity, wt-c-Myc vector” value in series [2] is reported as “dose-dependent inhibition of luciferase”. For the same molecule, in [6], the “c-Myc–Max association by co-IP” value is on record as “remain largely intact”. Moreover, the Cell cycle arrest entry in [7] is recorded as “promoted a G0/G1 arrest”. In addition, in series [3], the “Luciferase activity, NF-kB vector” value is “no inhibition of luciferase was observed”. For the same molecule, the Neutral lipid accumulation entry in series [5] is reported as “increase in neutral lipid stores”. In series [8], this molecule showed a Kd of around 10 µM. In series [8] (c-Myc–Max(S) heterodimers pre-formed before addition of compound (Figure 4E)), the “Kd by SPR, pre-formed heterodimers” value was “somewhat higher Kd”.
For `COC(=O)c1ccc(NC(=O)c2ccc([N+](=O)[O-])c(OC(C)C)c2)c(OCC(C)C)c1` [14ba, Methyl 3-isobutoxy-4-(3-isopropoxy-4-nitrobenzamido)benzoate], in series [1], the “EMSA screening, disruption” value is reported as “modest inhibitory activities”. Besides, the Solubility result in [9] was “poor solubilities”.
As for `CCOC(=O)C(=O)Nc1ccc(C(=O)Nc2ccc(C(=O)O)cc2OCC(C)C)cc1OCC(C)C` [compound 21, 4-(4-(2-Ethoxy-2-oxoacetamido)-3-isobutoxybenzamido)-3-isobutoxybenzoic acid], in [1], the “EMSA screening, disruption” value is “complete disruption”.
On to `CCc1ccc(/C=C2\SC(=S)NC2=O)cc1` [10058-F4, reference compound], for which the half-inhibitory concentration (IC50) in [10] was around 100 µM. In addition, the “c-Myc–Max association by co-IP” value in series [6] was “abrogated c-Myc’s association with Max”. Moreover, the Cell cycle arrest entry in series [7] is listed as “promoted a G0/G1 arrest”.
“Methyl 3-benzyloxy-4-(3-isobutoxy-4-nitrobenzamido)benzoate [14ca]”: the “EMSA screening, disruption” value in [1] is listed as “modest inhibitory activities”.
Same read-out and setting: the value for `CC(C)COc1nc(C(=O)O)ccc1NC(=O)c1ccc([N+](=O)[O-])c(OCC(C)C)n1` [compound 16, 6-Isobutoxy-5-(6-isobutoxy-5-nitropicolinamido)picolinic acid] was “complete disruption”; that for `CC(C)COc1cc(C(=O)O)ccc1NC(=O)c1ccc([N+](=O)[O-])c(OCc2ccccc2)c1` [4ca, 3-Isobutoxy-4-(3-benzyloxy-4-nitrobenzamido)benzoic acid] was “complete disruption”.
Still for that read-out and setting: the value for `CC(C)COc1cc(C(=O)O)ccc1NC(=O)c1ccc([N+](=O)[O-])c(OCC(C)C)c1` [4aa, 3-Isobutoxy-4-(3-isobutoxy-4-nitrobenzamido)benzoic acid] was “potent activity”.

B1: E-box SPR oligonucleotide (dsDNA)
DNA 1: TGAAGCAGACCACGTGGTCGTCTTCA
DNA 2: TGAAGACGACCACGTGGTCTGCTTCA
For the molecule B1, the binding result in series [11] and in series [12] was “binds” each time.

The values are drawn from paper PMC4955407 (Journal of medicinal chemistry, 2015).
